Assays:
[1] = Antiviral activity against Human rhinovirus A71 infected in human H1HeLa cells assessed as protection against virus induced cytopathic effect after 3 days by MTT assay; format: functional, cell-based; details: Rhinovirus A, H1-HeLa, 72 h
Procedure, shortened: (§1)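 CPE-reduction assay in H1HeLa cells plated 2 d before. Equal volumes of virus and compound were added and held at 33 °C for 3 d under CO2. Supernatant was removed, then MTT was added for 1 h at 37 °C. Formazan was dissolved and read at 540 nm against a 690 nm reference. Survival was scaled between uninfected untreated wells (100%) and virus-only wells (0%); mean ± SD, three experiments.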

[2] = Cytotoxicity aganist human HeLa cells assessed as decrease in cell viability after 2 days by MTT assay; format: cell-based
Poliovirus 3 = assay: Antiviral activity against Human poliovirus 3 infected in human HeLa cells assessed as protection against virus induced cytopathic effect after 2 days by MTT assay; format: functional, cell-based; details: Enterovirus C, 48 h
Procedure, shortened: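 HeLa cells; MTT-based CPE reduction. Virus and compound added in equal volumes, incubated 37 °C for 2 d in CO2. Supernatant removed, MTT 1 h at 37 °C, formazan dissolved, absorbance 540 nm (690 nm reference). Uninfected untreated wells = 100% survival, virus-only = 0%. EC50 = 50% inhibition; means ± SD, three experiments.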

rhinovirus A21 = assay: Antiviral activity against Human rhinovirus A21 infected in human H1HeLa cells assessed as protection against virus induced cytopathic effect after 3 days by MTT assay; format: functional, cell-based; details: Rhinovirus A, H1-HeLa, 72 h; procedure, shortened: as §1
[3] = Cytotoxicity against human H1HeLa cells assessed as decrease in cell viability after 3 days by MTT assay; format: cell-based, H1-HeLa
rhinovirus B14 = assay: Antiviral activity against Human rhinovirus B14 infected in human H1HeLa cells assessed as protection against virus induced cytopathic effect after 3 days by MTT assay; format: functional, cell-based; details: Rhinovirus B, H1-HeLa, 72 h
[4] = Selectivity index, ratio of CC50 for human H1HeLa cells to EC50 for Human rhinovirus A21 infected in human H1HeLa cells; format: toxicity, cell-based; details: read-out: Ratio CC50/EC50
Procedure, shortened: (§2)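 H1HeLa cells plated 2 d ahead; virus plus compound (equal volumes) incubated 33 °C, 3 d, CO2. MTT 1 h at 37 °C, A540/A690. Survival scaled between uninfected untreated (100%) and virus-only (0%) wells to give EC50. CC50 = 50% cell death by MTT in H1HeLa. SI = CC50/EC50; at least three independent experiments.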

[5] = Selectivity index, ratio of CC50 for human H1HeLa cells to EC50 for Human rhinovirus A71 infected in human H1HeLa cells; format: toxicity, cell-based; details: read-out: Ratio CC50/EC50; procedure, shortened: as §2
[6] = Selectivity index, ratio of CC50 for human HeLa cells to EC50 for human poliovirus 3 infected in human HeLa cells; format: toxicity, cell-based; details: read-out: Ratio CC50/EC50
Procedure, shortened: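 SI = CC50/EC50 in HeLa cells. CC50 = 50% cell death by MTT. EC50 = 50% inhibition of PV3 CPE by MTT after 2 d at 37 °C, survival scaled to uninfected (100%) and virus-only (0%) wells. At least three independent experiments.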

SMILES	EC50 [1] [µM]	CC50 at 48 h [2] [µM]	EC50 (Poliovirus 3) [µM]	EC50 (rhinovirus A21) [µM]	CC50 at 72 h [3] [µM]	EC50 (rhinovirus B14) [µM]	selectivity ratio [4]	selectivity ratio [5]	selectivity ratio [6]
CNC(=O)c1cc(Oc2ccc3c(C)c(C(=O)O)sc3c2)ccn1	> 100	> 100	> 100	> 100	> 100	> 100	–	–	–
COc1ccc(OCc2ccc(COc3c(Cl)cccc3Cl)cc2)c(Cl)c1	0.25	16	0.08	2	> 100	> 100	> 50	> 400	200
CCOC(=O)c1sc2cc(Oc3ccnc(C(=O)OC)c3)ccc2c1C	15	26.2	> 26.2	> 24.9	24.9	> 24.9	–	1.7	–
CCOC(=O)c1cc2ccc(O)cc2s1	8.9	46.9	> 46.9	> 52.3	52.3	> 52.3	–	5.9	–
CNC(=O)c1cc(Oc2ccc3c(C)c(C(=O)N(C)C)sc3c2)ccn1	> 42.5	44.4	> 44.4	> 42.5	42.5	> 42.5	–	–	–
CNC(=O)c1cc(Oc2ccc3ccc(C(=O)Oc4ccccc4)cc3c2)ccn1	8.27	> 100	60.1	> 100	> 100	> 100	–	> 12	> 1.7
CCOC(=O)c1sc2cc(OC)ccc2c1C	3.8	> 100	1.8	> 100	> 100	> 100	–	> 26	> 56
CCOC(=O)c1cc2ccc(Oc3ccncc3)cc2s1	7.3	43.9	> 43.9	> 42.4	42.4	> 42.4	–	5.8	–
CCOC(=O)c1cc2ccc(Oc3ccnc(C(=O)NC)c3)cc2o1	1.4	> 100	> 100	66	> 100	> 100	> 1.5	> 71	–
CNC(=O)c1cc(Oc2ccc3cc(C(=O)OC)sc3c2)ccn1	4.6	68.3	> 68.3	75.6	> 100	> 100	> 1.3	> 22	–
CCOC(=O)c1cc2ccc(OC)cc2s1	5.1	44.4	13.1	> 70.9	70.9	> 70.9	–	14	3.4
CCNC(=O)c1sc2cc(Oc3ccnc(C(=O)NC)c3)ccc2c1C	> 100	> 100	> 100	> 100	> 100	> 100	–	–	–
CCOC(=O)c1sc2cc(Oc3ccccc3)ccc2c1C	1.7	47.6	> 47.6	1	> 100	> 100	> 100	> 59	–
CCOC(=O)c1sc2cc(Oc3ccnc(C(=O)NC)c3)ccc2c1N	> 0.11	0.45	> 0.45	> 0.11	0.11	> 0.11	–	–	–
CNC(=O)c1ccc(Oc2ccc3c(C)c(C(=O)OC(C)C)sc3c2)cn1	1.7	12.9	> 12.9	3.3	7.6	> 7.6	2.3	4.5	–
CCOC(=O)c1sc2cc(O)ccc2c1C	> 82	46.6	9.4	> 82	82	> 82	–	–	5
